Screening data as filed in PubChem.
HKDC1 inhibitor – HKDC1 hexokinase inhibitors, primary screen, biochemical, fluorescence, uHTS; inhibition, % at 20 µM; recombinant HKDC1, G6PDH/diaphorase resazurin coupled fluorescence; Q2TB90; AID 493160, 2011; hit rate 0.16% among 340,000;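 active = inhibition above about 35% when tested at 20 µM, limit read from the data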
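Incubation: 90 min at room temperature in dark / Material: recombinant HKDC1 (HK5) hexokinase enzyme, produced in-house / Quantity: enzyme 5 µg/mL final / Compound: one dose of 20 µM, 1% DMSO / Reagent: glucose and ATP substrates / Buffer or medium: Tris pH 8.0 buffer with MgCl2, Tween-20, BSA, BME / Technique: resorufin fluorescence at 613 nm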
A3A deaminase – APOBEC3A ssDNA deaminase inhibitors, primary screen, selectivity assay for APOBEC3G inhibitor project, biochemical, FAM/TAMRA oligo cleavage fluorescence. DNA dC->dU-editing enzyme APOBEC-3A (Homo sapiens), P31941. recombinant A3A, FAM/TAMRA ssDNA deamination fluorescence. inhibition, % at 20 µM. hit rate 0.41% among 330,000. AID 493011, 2011;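 active = at least 40% inhibition at 20 µM here, with at most 30% in a related deaminase screen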
Target sequence (P31941 whole entry, looked up): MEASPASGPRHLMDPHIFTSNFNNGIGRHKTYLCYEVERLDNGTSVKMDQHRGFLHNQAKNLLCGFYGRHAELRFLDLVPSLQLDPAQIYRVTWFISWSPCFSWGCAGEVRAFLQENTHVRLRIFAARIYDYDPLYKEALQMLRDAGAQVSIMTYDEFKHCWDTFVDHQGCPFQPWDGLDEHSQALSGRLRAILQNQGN
APOBEC3G inh – APOBEC3G DNA deaminase inhibitors, primary screen, biochemical, fluorescence, single-stranded DNA substrate, uHTS | DNA dC->dU-editing enzyme APOBEC-3G (Homo sapiens), Q9HC16 | recombinant A3G, ssDNA deamination FAM/TAMRA fluorescence | inhibition, % at 20 µM | hit rate 0.28% among 330,000 | AID 493012, 2011;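 active = inhibition of at least 40% at 20 µM, with no more than 30% in the related APOBEC3A deaminase screen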
Target sequence (Q9HC16 whole entry, looked up): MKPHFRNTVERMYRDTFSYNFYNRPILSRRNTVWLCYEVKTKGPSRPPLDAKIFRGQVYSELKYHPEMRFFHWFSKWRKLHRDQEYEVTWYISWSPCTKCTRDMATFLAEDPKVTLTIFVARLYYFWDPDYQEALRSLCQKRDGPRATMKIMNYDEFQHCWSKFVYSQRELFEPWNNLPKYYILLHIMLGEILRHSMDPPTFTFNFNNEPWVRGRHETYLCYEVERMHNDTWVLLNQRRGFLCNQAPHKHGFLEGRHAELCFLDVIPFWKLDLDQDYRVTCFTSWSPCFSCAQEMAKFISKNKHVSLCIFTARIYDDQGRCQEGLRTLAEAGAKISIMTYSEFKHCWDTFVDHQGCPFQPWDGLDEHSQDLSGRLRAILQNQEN
UBC9 SUMO inh – inhibitors of in vitro SUMOylation cascade, primary screen, biochemical, HTRF, uHTS. SUMO-conjugating enzyme UBC9 (Homo sapiens), P63279. AID 2006, 2009. HTRF SUMOylation assay, SAE1/SAE2 + UBC9. inhibition, % at 35 µM. hit rate 0.36% among 290,000; in the data active = inhibition above about 50%, passing the limit was not always enough
PfGluPho inh – PfG6PD enzyme inhibitors, primary screen, biochemical, fluorescence intensity, uHTS; inhibition, % at 20 µM; AID 504690, 2011; glucose-6-phosphate dehydrogenase-6-phosphogluconolactonase (Plasmodium falciparum 3D7); PfGluPho enzyme, NADPH resazurin-diaphorase fluorescence; hit rate 0.78% among 350,000;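 active = inhibition reaching at least a set limit at 20 µM in the primary screen, cut at about 59% in these data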
M18AAP inhibitor – PfM18AAP inhibitors, malaria aminopeptidase, primary screen, biochemical, QFRET, recombinant enzyme; M18 aspartyl aminopeptidase (Plasmodium falciparum 3D7); H-Glu-NHMec fluorogenic cleavage; inhibition, % at 7.35 µM; hit rate 1.2% among 290,000; AID 1822, 2009;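 active = inhibition above the campaign mean inhibition over all tested compounds plus 3 SD, cut at about 28% in these data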
Of the large screens only hits and unclear results are named; the others gave an inactive call. The list is not random: actives were taken first. Their share in the collection is about 2.4%.

Cc1nn(Cc2cccc(C(=O)NC34CC5CC(CC(C5)C3)C4)c2)c(C)c1Br	none
Cc1nc(Cl)cc(N/N=C/c2ccc(O)cc2O)n1	M18AAP inhibitor 31
COc1ccc(CCn2c(-c3ccc(Cl)cc3)n[nH]c2=S)cc1OC	none
COc1cccc(/C=N/Nc2cc(Cl)nc(C)n2)c1O	M18AAP inhibitor 29
O=C1CC(NCCc2ccccc2)C(=O)N1CCc1ccccc1 (stereo not given)	none
COc1ccc(Cl)cc1NC(=O)CSc1ncnc2c1oc1ccccc12	none
CCSc1ccc(C(=O)Nc2cccc(C)n2)cc1[N+](=O)[O-]	none
Cn1nccc1C(=O)N/N=C/c1c(O)ccc2ccccc12	M18AAP inhibitor 28
O=C(c1cc(-c2ccc(F)cc2)nc2ccccc12)N1CCC1	none (no result: UBC9 SUMO inh, M18AAP inhibitor)
CCCC(C(=O)NC1CCCC1)N(Cc1ccccc1)C(=O)c1snc(C(N)=O)c1N (stereo not given)	none
COc1cc2c(cc1OC)[C@H](Cc1ccc(O)cc1)NCC2	none
Cc1cccc(Nc2nnc(SCC(=O)c3c(N)n(C4CC4)c(=O)[nH]c3=O)s2)c1	none (no result: UBC9 SUMO inh, M18AAP inhibitor)
Nc1nonc1NN=C1CCCCC1	M18AAP inhibitor 31
CCOCCCn1cnc2c([nH]c3cc(OC)ccc32)c1=O	none
CC1(C)N([O-])c2cc([N+](=O)[O-])ccc2[N+]1=O	PfGluPho inh 70
OC(Cn1cncn1)(c1ccc(F)cc1)c1ccc(Cl)cc1 (stereo not given)	none
S=C(Nc1cccnc1)Nc1cccc2cnccc12	UBC9 SUMO inh 97
CC(=O)N(C)c1ccc(N=Nc2ccc3ncccc3c2)cc1	none (no result: A3A deaminase, APOBEC3G inh, UBC9 SUMO inh, M18AAP inhibitor)
Cc1cc(C)c2nc(SCCc3ccccc3)nc(C)c2c1	none
CCOc1ccc(CN2CCNC(=O)C2CC(=O)N(C)Cc2nonc2C)cc1 (stereo not given)	none
Cc1cccc(-c2n[nH]c(=S)n2/N=C/c2ccc(C)o2)c1	none
Nc1ncnc2c1ncn2[C@@H]1O[C@H](COP(=O)(O)O)[C@@H](O)[C@H]1O	UBC9 SUMO inh 62
Cc1[nH]n(-c2ccccc2)c(=O)c1C(c1cccc([N+](=O)[O-])c1O)c1c(C)[nH]n(-c2ccccc2)c1=O	UBC9 SUMO inh 62
COc1ccc(N2Cc3ccc(C(=O)N/N=C\c4ccc(O)cc4O)cc3C2)cc1	UBC9 SUMO inh 66 (no result: HKDC1 inhibitor, PfGluPho inh)
COc1cccc(C(=O)N2CCN(c3ccc(N4CCOCC4)nn3)CC2)c1	none (no result: UBC9 SUMO inh, M18AAP inhibitor)
CCN(C(=S)Nc1cccnc1)c1cccc2ccccc12	UBC9 SUMO inh 100
O=C(NC1CCCCCC1)C(=S)NC1CCCCC1	M18AAP inhibitor 30
COc1ccc(CNCc2ccc(C)cc2)c(OC)c1	none
O=C(/C=C/c1ccc([N+](=O)[O-])cc1)N(c1ccccn1)C1CCCCC1	M18AAP inhibitor 43
N#C/C(=C\c1cccc(Br)c1)C(=O)N1CCCCC1	M18AAP inhibitor 30
COc1cc(NC(=S)Nc2cccnc2)cc(OC)c1	UBC9 SUMO inh 72
O=C(N/N=C/c1ccc(O)cc1O)C(=O)N/N=C/c1ccc(O)cc1O	UBC9 SUMO inh 95
Cc1[nH]n(-c2ncc(-c3ccccc3)s2)c(=O)c1C(c1ccc(Br)cc1)C(C#N)C#N (stereo not given)	UBC9 SUMO inh 64
COc1ccc(N=C2NC(=O)/C(=C\C=C\c3ccco3)S2)cc1	UBC9 SUMO inh 85
O=[N+]([O-])c1cc(CN2CCOCC2)c2cccnc2c1O	UBC9 SUMO inh 89 (no result: A3A deaminase, APOBEC3G inh)
Nc1ccccc1Sc1ccc(C(=O)c2ccccc2C(=O)O)cc1[N+](=O)[O-]	M18AAP inhibitor 30
COc1ccc(-c2c(C#N)c(N)nc3c2CCCCCC3)cc1OC	none
O=C(N/N=C/c1c(O)ccc2ccccc12)c1cccnc1	M18AAP inhibitor 31
COc1ccccc1NC(=S)Nc1cccc2cnccc12	UBC9 SUMO inh 51
O=S(=O)(NCc1ccco1)c1ccc2ccccc2c1	none
CCOc1ccc(NC(=S)Nc2cccc3cnccc23)cc1	UBC9 SUMO inh 89
O=[N+]([O-])c1cc(Cl)c(O)c2ncccc12	UBC9 SUMO inh 59
Cc1cccnc1NC(=O)c1ccc2c(c1)OCO2	none (no result: UBC9 SUMO inh, M18AAP inhibitor)
CSc1nnc(NC(=O)C23CC4CC(CC(C4)C2)C3)s1	none
COc1ccccc1/C=N/NC(=O)CN(C1=NS(=O)(=O)c2ccccc21)c1ccccc1	none
O=c1cc2oc3cc(O)c(O)cc3c(-c3ccccc3O)c-2cc1O	UBC9 SUMO inh 85, M18AAP inhibitor 44 (no result: A3A deaminase, APOBEC3G inh)
Cc1ccc(C(=O)NC(=S)Nc2ccc(-c3ccc(CO)o3)cc2)cc1	none
c1coc(-c2nnc(-c3ccco3)nn2)c1	M18AAP inhibitor 54 (no result: UBC9 SUMO inh)
COc1cccc(CN2CCc3[nH]c(=S)[nH]c(=O)c3C2)c1	M18AAP inhibitor 30
N#CCCN(Cc1ccccc1)C(=O)Nc1ccc2c(c1)CCO2	none
O=C(CN1C(=O)C2C3C=CC(C3)C2C1=O)NCCC1=CCCCC1 (stereo not given)	none
Cc1ccc(-c2noc(CCC(=O)NCCN3CCOCC3)n2)cc1	none
O=C1CC(=O)N(CCNc2ncc(C(F)(F)F)cc2Cl)C(=O)N1	none
Cc1nc2ncccn2c1-c1csc(Nc2cccc(C(=O)O)c2)n1	M18AAP inhibitor 29
O=C(c1cnc(-c2ccccc2)s1)c1ccc(Cl)cc1Cl	none
CCOc1ccccc1-c1c2cc(O)c(=O)cc-2oc2cc(O)c(O)cc12	M18AAP inhibitor 30 (no result: A3A deaminase, APOBEC3G inh)
COC(=O)c1cn(CCOc2ccccc2)c2ccccc12	none
Nc1ccc(N2CCOCC2)c2nonc12	UBC9 SUMO inh 99
Cn1c(/N=C/c2c(O)ccc3ccccc23)nc2ccccc21	HKDC1 inhibitor 54, PfGluPho inh 76 (no result: A3A deaminase, APOBEC3G inh)
COCCCOc1ccnc(CS(=O)c2nc3ccccc3[nH]2)c1C (stereo not given)	M18AAP inhibitor 31
COc1cc(C(Nc2ccccn2)c2ccc3ccc(C)nc3c2O)cc(OC)c1O (stereo not given)	M18AAP inhibitor 30
c1ccc(-c2nnc(-c3ccco3)o2)cc1	none
Cc1nc2ccccn2c1-c1csc(Nc2cccc(C(=O)O)c2)n1	M18AAP inhibitor 31
O=[N+]([O-])c1cc2c(cc1CN1CCN(c3ccccc3F)CC1)OCO2	M18AAP inhibitor 29
CCOC(=O)CCCNC(=O)CCNC(=O)c1ccc(OCC(C)C)cc1	none
CN(Cc1ccccc1)S(=O)(=O)c1ccc(Cl)c(C(=O)NCc2cccnc2)c1	none (no result: UBC9 SUMO inh, M18AAP inhibitor)
Cc1[nH]n(-c2ccccc2)c(=O)c1C(C[N+](=O)[O-])c1ccc(Br)cc1 (stereo not given)	M18AAP inhibitor 30
COc1ccc(NC(=S)Nc2cccc3cnccc23)cc1	UBC9 SUMO inh 94
